ChEMBL document CHEMBL1143018, “Synthesis and activity studies of analogues of the rat selective toxicant norbormide” (Bioorg Med Chem, 2007)
pEC50: −log10 of the molar value. Active and inactive are the calls of the source. No cut-off for these calls is given here.

Columns and labels:
Heart = experiment: Coronaroconstriction in Wistar rat heart Langendorff preparations at 1 uM; assay type: functional, tissue-based
Aorta = experiment: Vasodilation activity assessed as inhibition of KCl-induced contraction in Wistar rat aorta at 50 uM; assay type: functional
Method in brief: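 Rat aortic rings were contracted with 90 mM KCl with and without a maximal concentration of compound. Inhibition was calculated as 100 × (C − AC)/C, where C and AC are the contractile effects in milligrams with KCl alone and with compound.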

[1] = Vasoconstriction effect in Wistar rat caudal artery; assay type: functional, tissue-based
Method in brief: (§1)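 Endothelium-denuded rat caudal artery rings; denudation was confirmed by absence of carbamylcholine-induced relaxation. Cumulative concentration–response curves were run over 0.1–50 µM. Contractions were expressed as a percentage of the 90 mM KCl-induced contraction. Values are mean of at least 4 rings.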

[2] = Vasoconstriction effect in Wistar rat caudal artery relative to KCl; assay type: functional, tissue-based; method in brief: as §1
Rattus norvegicus [3] = experiment: Toxicity in Wistar rat assessed as death at 20 mg/kg, ip after 1 hr; assay type: functional, organism-based; parameters: dose 20 mg/kg
Rattus norvegicus [4] = experiment: Toxicity in Wistar rat assessed as death at 40 mg/kg, ip after 1 hr; assay type: functional, organism-based; parameters: dose 40 mg/kg
Method in brief: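 Four male Wistar rats (150–250 g) per compound. Drug was dissolved in DMSO at 40 mg/kg and injected intraperitoneally. Animals were kept in a quiet room and watched every 15 min for early signs of toxicity. Four rats given solvent alone served as controls.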

Liver [5] = experiment: Stimulation of mitochondrial permeability transition measured by Ca2+ retention capacity of Wistar Albino rat liver mitochondria at 50 uM; assay type: functional
Method in brief: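 Liver mitochondria from Albino Wistar rats, isolated by differential centrifugation and suspended in Tris/HCl pH 7.4 with 0.25 M sucrose and 0.1 mM EGTA. Only preparations with RCR ≥ 3.0 (Clark electrode, succinate, 25 °C) were used. MPT was induced by Ca2+ at 25 °C in medium of 200 mM sucrose, 10 mM Tris–MOPS, 10 µM EGTA–Tris, 1 mM Pi, 0.5 µg/mL oligomycin, 5 mM succinate, 2 µM rotenone, pH 7.4.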

Liver [6] = experiment: Stimulation of mitochondrial permeability transition measured by Ca2+ retention capacity of mouse liver mitochondria; assay type: functional

| Compound | Activity (Heart) | inhibition at 50 µM (Aorta) [%] | pEC50 [1] | Activity [2] [%] | Activity (Rattus norvegicus [3]) | other results |
| --- | --- | --- | --- | --- | --- | --- |
| CC(O)(c1ccccc1)c1ccccn1 (stereo not given) | inactive |  |  |  |  |  |
| O=C1NC(=O)[C@H]2C3C=C(C(O)(c4ccccc4)c4ccccn4)C(C3)[C@@H]12 (stereo not given in full) | inactive |  |  |  |  |  |
| O=C1NC(=O)C2C3OC(C=C3C(O)(c3ccccc3)c3ccccn3)C12 (stereo not given) | inactive |  |  |  |  |  |
| O=C1NC(=O)[C@H]2C3C=CC(C3)[C@@H]12 | inactive |  |  |  |  |  |
| O=C1NC(=O)[C@H]2C3C=C(C(O)(c4ccccc4)c4ccccn4)C(C3=C(c3ccccc3)c3ccccc3)[C@@H]12 (stereo not given in full) | inactive | 31 |  |  |  |  |
| O=C1NC(=O)C2C3C(C(O)(c4ccccc4)c4ccccn4)=CC(/C3=C(/c3ccccc3)c3ccccn3)C12 (stereo not given) | Active | 64 | 6.00 | 209 | Toxic |  |
| OC(C1=CC2CCC1C2)(c1ccccc1)c1ccccn1 (mixture of isomers) | inactive | 69 |  |  | Not toxic |  |
| O=C1NC(=O)[C@H]2C3C(C(O)(c4ccccc4)c4ccccn4)=CC(C3=C(c3ccccc3)c3ccccc3)[C@@H]12 (stereo not given in full) | Active | 42 | 5.38 | 185 |  | Activity (Rattus norvegicus [4]): Toxic |
| O=C1NC(=O)C2C3C=CC(C3=C(c3ccccc3)c3ccccn3)C12 (stereo not given) | inactive |  | 5.11 | 193 | Not toxic | Activity (Liver [5]): Active |
| OC(C1=CC2CCC1/C2=C(\c1ccccc1)c1ccccn1)(c1ccccc1)c1ccccn1 (mixture of isomers) | inactive | 60 |  |  | Not toxic |  |
| O=C1CCC(=O)N1 | inactive |  |  |  |  |  |
| O=C1NC(=O)[C@H]2C3CC(C=C3C(O)(c3ccccc3)c3ccccn3)[C@@H]12 (stereo not given in full) | inactive |  |  |  |  |  |
| C=C(c1ccccc1)c1ccccn1 | inactive |  | 4.96 | 185 | Not toxic | Activity (Liver [5]): Active; Activity (Liver [6]): inactive |
